In brackets after ≈: the same amount, converted by molar mass.

One experiment has as its system HT-29. As to the kind of experiment: Cytotoxicity against human HT-29 cells after 96 hrs by MTT assay. The class given is functional, cell-based. The settings on record: HT-29, 96 h. Put shortly:
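Cells were seeded at 5000 or 10,000 per well and exposed to medium with various sample concentrations for 96 h, with 0.1% DMSO as vehicle control. MTT (5 mg/mL in PBS) was then added for 4 h at 37 °C, 5% CO2. Formazan was dissolved in DMSO and read at OD 570 nm. IC50 is the concentration giving 50% toxicity; duplicate tests, mean ± SD (n = 2).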

Experiment [1] can be described thus: Antioxidant activity assessed as superoxide radical scavenging activity after 2 mins by NBT reduction assay. Format: functional. Put shortly:
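The 1 mL reaction held 20 mM phosphate buffer pH 7.4, NADH 73 µM, NBT 50 µM, PMS 15 µM and sample at several concentrations. After 2 min at ambient temperature, formazan was read at A562 against a blank. % scavenging was taken vs control. Done three times, with BHT as comparator.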

Experiment [2] can be described thus: Antioxidant activity assessed as ABTS radical scavenging activity after 10 mins by spectrophotometric analysis. Format: functional. The gist of the method: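 ABTS radical cation was made from 7 mM ABTS in water plus potassium persulfate (2.45 mM final), left 12 h in the dark at room temperature, then diluted in methanol to A734 0.706 ± 0.009. 1 mL of this was mixed with 1 mL of methanolic sample at several concentrations. […] Run in triplicate with a BHT positive control.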

Experiment [3] relates to Radical scavenging activity. The experiment is described as follows: Antioxidant activity assessed as DPPH free radical scavenging activity after 30 mins by spectrophotometric analysis. Format: functional. Put shortly: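 Daily methanolic DPPH solution was adjusted to A517 = 1.1. Methanolic sample at several concentrations was added to 1 mL, incubated 30 min at 37 °C, then A517 was read. Scavenging % = [(Acontrol − Asample)/Acontrol] × 100. Run in triplicate with BHT as positive control.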

Experiment [4] can be described thus: Antioxidant activity assessed as H2O2 scavenging activity by NBT reduction assay. Format: functional. Put shortly: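 H2O2 at 43 mM was prepared in 0.1 M phosphate buffer, pH 7.4. 100 µL of test solution was added along with NADH (73 µM), NBT (50 µM) and PMS (15 µM), 500 µL each. Percent H2O2 scavenged = [(Acontrol − Asample)/Acontrol] × 100.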
Another experiment has as its target Acetylcholinesterase (Homo sapiens, UniProt P22303). As to the kind of experiment: Inhibition of acetylcholinesterase (unknown origin) using acetylcholine iodide as substrate preincubated for 15 mins prior to substrate addition by spectrophotometric analysis.
A further experiment concerns HCT-116. As to the kind of experiment: Cytotoxicity against human HCT116 cells after 96 hrs by MTT assay. Format: functional, cell-based. The following applies: HCT-116, 96 h. The gist of the method:
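Cells were seeded at 5000 or 10,000 per well and exposed to medium with various sample concentrations for 96 h, with 0.1% DMSO as vehicle control. MTT (5 mg/mL in PBS) was then added for 4 h at 37 °C, 5% CO2. Formazan was dissolved in DMSO and read at OD 570 nm.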

The next experiment concerns PANC-1. As to the kind of experiment: Cytotoxicity against human PANC1 cells after 96 hrs by MTT assay. The class given is functional, cell-based. The following applies: PANC-1, 96 h.
The next experiment deals with MT4. The experiment is described as follows: Cytotoxicity against human MT4 cells after 96 hrs by MTT assay. Format: functional, cell-based. The settings on record: MT4, 96 h.
Experiment [5] has as its system Radical scavenging activity. The experiment is described as follows: Antioxidant activity assessed as DPPH free radical scavenging activity by spectrophotometric analysis. Format: functional.
The nature of experiment [6]: Cytotoxicity against human MES-SA/Dx5 cells after 96 hrs by MTT assay. The following applies: MES-SA/Dx5, 96 h. Format: functional, cell-based.
Experiment [7] in a line: Antioxidant activity assessed as superoxide radical scavenging activity measured every 30 seconds for 5 mins by spectrophotometric analysis. The class given is functional.
Another experiment concerns AGS. As to the kind of experiment: Cytotoxicity against human AGS cells after 96 hrs by MTT assay. The class given is functional, cell-based.
Experiment [8] is described as follows: Antioxidant activity assessed as hydroxyl radical scavenging activity after 20 mins by spectrophotometric analysis. Format: functional.
Experiment [9] can be described thus: Antioxidant activity assessed as ABTS radical scavenging activity after 6 mins by spectrophotometric analysis. Format: functional.
The test system of the next experiment is K562. The experiment is described as follows: Cytotoxicity against human K562 cells after 96 hrs by MTT assay. The class given is functional, cell-based. The settings on record: K562, 96 h.

Acetylcholinesterase, sequence (P22303 whole entry): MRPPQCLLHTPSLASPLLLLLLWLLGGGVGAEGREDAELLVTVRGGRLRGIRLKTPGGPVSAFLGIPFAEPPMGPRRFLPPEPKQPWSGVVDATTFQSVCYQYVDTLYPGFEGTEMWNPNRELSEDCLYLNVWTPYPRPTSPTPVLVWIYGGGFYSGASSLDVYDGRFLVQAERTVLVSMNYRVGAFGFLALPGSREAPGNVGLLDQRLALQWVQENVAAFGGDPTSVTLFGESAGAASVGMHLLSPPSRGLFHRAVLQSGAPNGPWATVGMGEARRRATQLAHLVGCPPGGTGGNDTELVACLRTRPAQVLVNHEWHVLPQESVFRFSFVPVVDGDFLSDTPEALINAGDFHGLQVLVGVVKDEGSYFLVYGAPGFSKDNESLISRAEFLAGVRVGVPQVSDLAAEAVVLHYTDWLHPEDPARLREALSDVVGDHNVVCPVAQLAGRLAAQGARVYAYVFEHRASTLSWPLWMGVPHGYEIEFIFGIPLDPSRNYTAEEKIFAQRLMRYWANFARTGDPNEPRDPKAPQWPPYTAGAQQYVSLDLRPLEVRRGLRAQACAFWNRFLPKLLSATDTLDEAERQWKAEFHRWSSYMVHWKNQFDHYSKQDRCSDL

Take `CC(=O)O[C@H]1C(=O)[C@@]2(C)[C@H]([C@H](OC(=O)c3ccccc3)[C@]3(O)C[C@H](OC(=O)[C@H](O)[C@@H](NC(=O)c4ccccc4)c4ccccc4)C(C)=C1C3(C)C)[C@]1(OC(C)=O)CO[C@@H]1C[C@@H]2O` [PACLITAXEL]: in the experiment with HT-29, the IC50 came to 0.00198 µM.

On to `Cc1cc(C(C)(C)C)c(O)c(C(C)(C)C)c1` [BUTYLATED HYDROXYTOLUENE], for which the concentration for half-maximal inhibition (IC50) in [1] worked out at 7.26 µM; in experiment [2], 6.85 µM; in experiment [3] (read-out: IC50), 9.02 µM; in experiment [4], 6.38 µM.

On to `COc1c2occc2cc2ccc(=O)oc12` [METHOXSALEN], for which the half-maximal inhibitory concentration (IC50) on Acetylcholinesterase is 0.76 µM; in the experiment on HCT-116, greater than 100 µM; in the experiment on PANC-1, 83.3 µM; in the experiment with HT-29, greater than 100 µM.

As to `O=c1ccc2ccc(O)cc2o1` [UMBELLIFERONE], the concentration for half-maximal inhibition (IC50) with MT4 worked out at 2340 µM; in experiment [5], 36.1 µg/mL (≈ 223 µM); with HCT-116, 8.05 µM; in the experiment with HT-29, 4.35 µM.

For `CC(C)=CC(=O)OC(C)(C)[C@@H]1Cc2cc3ccc(=O)oc3cc2O1` [(-)-PRANTSCHIMGIN], the concentration for half-maximal inhibition (IC50) in experiment [6] was 3.1 µM; on Acetylcholinesterase, greater than 100 µM; with HCT-116, 15 µM; in the experiment with HT-29 it was 5.2 µM.

Turning to `O=C(O)/C=C/c1ccc(O)c(O)c1` [CAFFEIC ACID], the IC50 in [7] is 0.38 µg/mL (≈ 2.11 µM); in experiment [3], 0.39 µg/mL; against Acetylcholinesterase, greater than 100 µM; with AGS, 129 µM; in experiment [8] it was 0.37 µg/mL (≈ 2.05 µM); with HCT-116 it was 29.7 µM. Also, the IC50 in the experiment on HT-29 came to 27.2 µM; in experiment [9], 0.57 µg/mL (≈ 3.16 µM).

In the case of `C/C=C(\C)C(=O)OC(C)(C)[C@@H]1Cc2cc3ccc(=O)oc3cc2O1`, the IC50 at Acetylcholinesterase was greater than 100 µM; in the experiment with HCT-116, 7.6 µM; in the experiment with HT-29 it was 0.93 µM.

Consider `O=c1ccc2cc3ccoc3cc2o1` [PSORALEN], for which the IC50 is 6.48 µM at Acetylcholinesterase, 45.6 µM in the experiment on HCT-116, 131 µM in the experiment with K562 and 41.7 µM with HT-29.
